Screening results deposited in PubChem BioAssay by several laboratories.
proCasp3 act: procaspase-3 (human) activation | P42574 | recombinant procaspase-3 D3A, Ac-DEVD-pNA absorbance 405 nm | activation, % at 8.5 µM | 0.11% of 330,000 active | AID 463141;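 active means activation above the mean of all tested compounds plus 3 SD, cut at about 21% in these data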;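 further: 0% = DMSO alone and 100% = DMSO wells spiked with extra 5 µM PC-3 D3A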
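Technique: 405 nm absorbance of p-nitroaniline, reads at 0 and 120 min; Test system: Procaspase-3 D3A mutant; Incubation: 1 h enzyme-compound preincubation, then 2 h substrate reaction, 25 °C; Repeats: singlicate, each compound tested once; Benchmarks: low control DMSO wells, high control DMSO plus 5 µM PC-3 D3A.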
pCIP destab: p/CIP protein destabilization | Q05BA5 | F442A p/CIP-EGFP cells, EGFP fluorescence, 16 h | decrease of EGFP signal, % at 10 µM | 0.01% of 290,000 active;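 active means EGFP signal decrease of at least 30% at 10 µM or well 3 SD below plate mean, unless failing retest; inactive means the rest, including hits failing retest or dose response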
Rce1 inhib: inhibitors of yeast Ras-converting enzyme; AID 2563; 0.27% of 290,000 active; calls only; yeast membranes, quenched prenylated peptide cleavage fluorescence;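 active means fall in fluorescence gain of 50% or more versus controls, with final raw signal at or below 3038400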;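 further: plate controls were neutral control wells for no effect and wells lacking membranes for full effect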
procasp7 counter: activates human procaspase-7, counter-screen for procaspase-3 activators; recombinant procaspase-7, Ac-DEVD-pNA absorbance 405 nm; D23A/D198A/D206A triple mutant, cannot self-cleave; scale: DMSO 0, 5 µM enzyme 100; activation, % at 8.5 µM; 0.093% of 330,000 active;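 active means percent activation above the screen-wide mean plus 3 SD, cut at about 25% in these data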
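Assay system: Uncleavable procaspase-7 mutant enzyme / Input: 2 µM procaspase-7 mutant as dispensed / Dosing: single nominal 8.5 µM compound dose, 0.8% DMSO final / Timing: 1 h enzyme–compound preincubation and 2 h substrate reaction, both 25 °C / Detection: p-Nitroaniline absorbance at 405 nm, read at 0 and 120 min / Replication: singlicate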
Lipid droplet: modulators of hepatic lipid droplet formation; AML12 mouse hepatocytes, oleate lipid droplets, BODIPY imaging; inhibition, % at 6.5 µM; 0.4% of 240,000 active; AID 1656;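 active means lipid droplet intensity inhibited by at least 50%, with more than 500 cells counted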
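Test system: AML12 hepatocytes (mouse); reagent: oleate loading, 100 µM; dosing: one dose, 6.5 µM compound; incubation: overnight exposure; signal: fluorescence imaging, 20x objective, two fields per well; read-out basis: % inhibition of corrected integrated BODIPY droplet signal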
GAA850 FXN act: frataxin GAA850 promoter activation | HEK293 lucGAA850 FXN promoter luciferase reporter, 24 h; percent of 10 µM SAHA response | activation, % at 6 µM | 0.56% of 360,000 active | AID 540364;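 active means activation above the average of all compounds screened plus 3 SD, cutoff fixed separately per campaign, cut at about 7.5% in these data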;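 further: 0% = DMSO wells and 100% = 10 µM SAHA wells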
GAA30 FXN cntr: activates GAA30 frataxin promoter, counter-screen for GAA850 activators; shares compounds with GAA850 FXN act; HEK293 lucGAA30 FXN promoter luciferase, 24 h; DMSO = 0%, 5 µM ipriflavone = 100%; activation, % at 6 µM; 66% of 1,900 active;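 active means mean activation above the mean of solvent-only control wells plus 3 SD, cut at about 22% in these data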;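 further: counterscreen of GAA850 promoter hits where activity marks nonselective or luminescence artifacts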
GAA850 confirm: confirmation of GAA850 frataxin (FXN) promoter activators; HEK293 lucGAA850 FXN promoter luciferase reporter, 24 h; 100% = activation by SAHA; shares compounds with GAA850 FXN act; 86% of 1,900 active; activation, % at 6 µM; AID 588351;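 active means mean activation above a set limit taken from the primary screen, cut at about 8% in these data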;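 further: 0% = DMSO wells and 100% = 10 µM SAHA wells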
Active calls of the source: *; i = inactive; ? = inconclusive; . = no result given; ! = not active in a repeat. Shown are actives, neighbours in structure and some others; about 1.2% of the full set was active somewhere.

SMILES	proCasp3 act	pCIP destab	Rce1 inhib	procasp7 counter	Lipid droplet	GAA850 FXN act	GAA30 FXN cntr	GAA850 confirm
COc1ccc(OC)c2sc(N3CCN(c4ccccc4)CC3)nc12	1.1	.	i	-4.1	.	8.8*	39.2*	17.3*
CC[C@@]12C(=O)N(c3ccc(C)cc3)C(=O)N1[C@H](c1ccc(OC)cc1)[C@@H]1C(=O)N(C(C)(C)C)C(=O)[C@@H]12	5.9	-8.7	i	-13.1	-13.7	11.5*	32.7*	13.1*
CC1=C([N+](=O)[O-])C(c2cccc(Br)c2)C2=C(N1)c1ccccc1C2=O (centres undefined)	-5.5	-2.0	i	2.2	?	15.0*	-13.3	34.6*
CCn1c2ccc(C)cc2c2nc3cc(C(=O)O)ccc3nc21	-5.8	-2.4	i	-3.6	-0.7	8.0*	147.5*	46.8*
C/C=C/c1ccc(OCCCCN(C)Cc2ccccc2)c(OC)c1	-3.3	-4.7	i	10.8	-10.7	9.5*	16.2	13.2*
O=C(NC12CC3CC(CC(C3)C1)C2)c1ccccc1	-1.0	0.4	i	12.4	7.2	2.1	.	.
CN(CCOc1ccc(Br)cc1)C(=O)CNC(=O)c1ccc2ccccc2c1	-1.2	-4.0	.	5.6	-1.1	-1.1	.	.
COc1ccc(-c2cnc(SCC(=O)Nc3cc(C)on3)n2Cc2ccco2)cc1	2.7	-7.6	i	-7.2	-5.3	0.0	.	.
CC(C)C[C@@]12C(=O)N(c3cccc(F)c3)C(=O)N1[C@H](c1ccc(Cl)cc1)[C@@H]1C(=O)N(C3CCCCC3)C(=O)[C@@H]12	-0.1	.	i	4.0	.	15.6*	25.5*	14.2*
COC(=O)CSc1ncnc2c1cnn2Cc1ccccc1	-6.1	-7.0	i	1.3	.	0.9	.	.
CC(=O)c1ccc(OCC(O)CN2CCN(Cc3ccc4c(c3)OCO4)CC2)cc1 (centres undefined)	3.2	-4.3	i	5.3	-2.9	9.3*!	22.4*	5.8
Cc1ccsc1C(=O)N1CCC1(C)C(=O)NS(=O)(=O)c1ccccc1C(F)(F)F (centres undefined)	.	.	.	.	.	-0.1	.	.
CC(=O)Nc1ccc2c(c1)Cc1cc(N3C(=O)C=CC3=O)ccc1-2	.	.	.	.	.	11.0*	-84.8	-5.6
Cc1ccc(S(=O)(=O)N(C)C[C@@H]2OCc3ccccc3-c3c(n(C)c4ccccc34)C(=O)N([C@H](C)CO)C[C@@H]2C)cc1	.	.	.	.	.	12.8*	10.1	8.8*
Cc1cc(S(=O)(=O)c2ccc(Cl)cc2)nc(S(=O)(=O)c2ccc(Cl)cc2)c1C#N	.	.	.	.	.	-13.7	.	.
COc1ccc(OC)c(-c2cc(C(=O)NCCCn3ccnc3)no2)c1	2.0	-2.0	i	3.8	.	6.1	.	.
Cc1ncc([N+](=O)[O-])n1S(=O)(=O)c1cc(Cl)ccc1Cl	4.5	-10.1	i	-4.8	6.7	-0.6	.	.
Cn1cc(Cc2ccc(C(=O)NCc3ccccc3)cn2)c2ccccc21	.	.	.	.	.	0.8	.	.
CC(C)c1ccc(N(C(=O)c2csnn2)C(C(=O)NC2CCCC2)c2ccncc2)cc1 (centres undefined)	5.9	-8.8	.	-0.8	-1.4	20.0*	67.3*	24.5*
C=C[C@@]1(C)CC(=O)[C@]2(O)[C@@]3(C)[C@@H](O)CCC(C)(C)[C@@H]3[C@H](OC(C)=O)[C@H](O)[C@@]2(C)O1	10.5	.	i	-3.0	.	12.3*	7.4	13.7*
O=C(NC1CCCC1)c1cc(-c2ccccc2O)on1	-0.1	-6.1	i	6.7	-13.9	3.6	.	.
C/C=C/c1ccc(OCCCCOc2ccccc2C(C)=O)c(OC)c1	9.6	-0.5	i	0.2	-24.2	-0.3	.	.
O=C(O)c1cccc(N/N=C/c2sc(N3CCOCC3)nc2-c2ccccc2)c1	-7.2	-3.7	i	-5.8	12.9	10.8*	133.5*	38.6*
COCCOC(=O)N1CCCCC1c1cc(C(=O)Nc2cccc3c2CCCC3)no1 (centres undefined)	.	.	.	.	.	-1.5	.	.
